# 697 NFkB inh: lowers PMA/ionomycin-induced NF-kB signal in 697 B cells. AID 435022. inhibition, % at 4 µM. 697 B-cell NF-kB luciferase reporter, 16 h. 330,000 tested, 0.33% active; in the data active = inhibition above about 35%
# UPR CHOP act: activators of apoptotic arm of unfolded protein response (CHOP); 330,000 tested, 0.34% active; CHO-CHOP luciferase reporter, UPR activation, luminescence; percent of tunicamycin response over DMSO baseline; activation, % at 10 µM;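 active = at 10 µM dose, activation of 40% or more, normalized to positive control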;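 also: 100% = tunicamycin at 10 µg/mL and 0% = DMSO alone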
#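 Assay system: CHO cells with stable CHOP pathway luciferase reporter; Buffer or medium: F12 plus 10% serum; Times: 16-18 h cell attachment, then 6 h compound exposure, 37 °C; Signal: luciferase luminescence; Read-out basis: percent activation relative to tunicamycin control; Control set: tunicamycin high control, DMSO low control.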
# CRFBP-R2 block: antagonists of CRF-binding protein/CRF-R2 receptor complex | HEK293 CRF-R2/CRF-BP, CRF-induced calcium fluorescence | inhibition, % at 11.8 µM | 350,000 tested, 0.59% active | AID 588475;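 active = inhibition of the ligand-induced calcium signal above about 50% at the single tested concentration, limit read from the data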
# UPR XBP1 act: activators of adaptive arm of unfolded protein response (XBP1); CHO-XBP1 luciferase reporter, IRE1-XBP1 UPR activation, luminescence; percent of tunicamycin response, DMSO as zero; 330,000 tested, 0.33% active; activation, % at 20 µM;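 active = versus positive control, 20 µM dose yields 30% or more activation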;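 also: 100% = tunicamycin at 10 µg/mL and 0% = DMSO only wells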
#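 Assay system: CHO-XBP1 luciferase reporter cells; Schedule: 6 h treatment, 37 °C; Detection: glow luminescence from Steady-Glo reagent; Benchmarks: high control tunicamycin 10 µg/mL final, low control DMSO vehicle only.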
# Jurkat NFkB inh: lowers PMA/ionomycin-induced NF-kB signal in Jurkat cells; 330,000 tested, 0.53% active; inhibition, % at 4 µM; AID 435003; PMA/ionomycin-induced NF-kB luciferase reporter, luminescence; in the data active = inhibition above about 50%
# 697 NFkB conf: lowers PMA/ionomycin-induced NF-kB signal in 697 B cells | shares compounds with 697 NFkB inh | 697 B-cell NF-kB luciferase, 16 h | inhibition, % at 4 µM | 2,000 tested, 35% active | AID 449746; in the data active = inhibition mostly above about 28%, no sharp cut-off; inactive = mostly below about 22%
# Starred values were filed as active, the others as inactive; i = inactive; / = no result shown. Most compounds without a hit are left out; they make up all but 1.8% or so of the library.
SMILES,697 NFkB inh,UPR CHOP act,CRFBP-R2 block,UPR XBP1 act,Jurkat NFkB inh,697 NFkB conf
CC(C)N1CCN(c2ccc(S(=O)(=O)N3CCOCC3)cn2)CC1,21,2,1,-1,8,/
COc1ccc(OCC(=O)Nc2ccc(N3CCN(Cc4ccccc4F)CC3)cc2)cc1,-10,-1,11,1,13,/
CC(=O)OCc1cc(-c2nn(C)c(=O)c3ccccc23)ccc1C,29,0,9,-1,6,/
COc1ccc(NC(=O)Cc2nnc(SCC(=O)NC3CCCC3)n2C)cc1,-1,0,-1,-5,4,/
Cc1noc(COc2ccccc2OCC(N)=O)c1Cl,38*,1,-1,3,-3,25
O=C(Nc1ccc(Cl)c(Cl)c1)Nc1ccccc1C(=O)O,i,1,59*,-2,-136,i
CC(C)c1cc(C(=O)NC2CCCc3c2cnn3-c2ccccc2F)no1 (centres undefined),-438,1,13,-4,-20,i
CCc1ccccc1Nc1nc(N)nc(COC(=O)c2cccn2C)n1,-324,3,13,1,-93,-118
CC(=Nc1cccc(O)c1)c1sc2ccccc2c1O,-185,2,-23,1,-121,/
COc1ccc2nc(NC(=O)c3ccco3)sc2c1,-256,-3,9,-11,-27,-320
CCn1c(=O)cc(SCC(=O)N2CCOCC2)c2ccccc21,42*,-2,1,-1,3,45*
CC(=O)Nc1sc(C)c(C)c1C(=O)OCC(=O)N(CC(C)C)c1c(N)n(Cc2ccccc2)c(=O)[nH]c1=O,-11,1,0,1,26,/
Fc1ccccc1-c1nc(-c2ccccc2)no1,-272,-2,10,-4,-120,-227
Cn1nnnc1SCCNC(=O)C1CCC(=O)N(Cc2ccc(Cl)cc2)C1 (centres undefined),-34,2,3,-2,-14,/
CC(=O)C1=NN(c2ccccc2)C(c2cccs2)N1c1ccc(N(C)C)cc1 (centres undefined),69*,1,37,7,41,38*
CCc1nc(SCC(=O)N2c3ccccc3CC2C)c2c(C)c(C)sc2n1 (centres undefined),i,1,-32,0,-56,i
Cc1ccc(S(=O)(=O)/N=C2/NC(=O)/C(=C\c3cc(Br)cc(Br)c3O)S2)cc1,3,0,-77,-3,8,/
COC(=O)c1ccccc1NC(=S)NC(=O)c1ccc2c(c1)OCO2,46*,1,-4,-3,1,9
CCOC(=O)c1c(C)[nH]c(N=Nc2ccc(C)cc2)c1C,-263,5,-42,12,-140,-119
Oc1ccccc1C=Nc1ccccc1-c1nc2ccccc2[nH]1,-268,4,17,1,-40,-81
CCOc1ccc(/C=C2\SC(=S)N(CCC(=O)Nc3ccc(C(=O)O)cc3)C2=O)cc1,81*,1,17,-4,-3,77*
Fc1ccc(C(c2nnnn2Cc2ccco2)N2CCN(C3CCCCC3)CC2)cc1 (centres undefined),36*,2,-8,0,-2,0
COC(=O)c1ccc2nc(NC(=O)C(C)C)sc2c1,-129,5,-20,3,-70,/
COc1cc(C(=O)Nc2cccc(-c3nc4cc(C)ccc4o3)c2)cc(OC)c1OC,-69,5,-25,2,-27,/
O=C(N/C(=C\c1ccccc1)C(=O)N1CCCCC1)c1ccc(Br)o1,-6,-2,-9,-4,1,/
SMILES,697 NFkB inh,UPR CHOP act,CRFBP-R2 block,UPR XBP1 act,Jurkat NFkB inh,697 NFkB conf
CC(OC(=O)c1cc(=O)c2cc(Cl)ccc2o1)C(=O)N1CCCC1 (centres undefined),6,1,-2,-3,0,/
Cc1ccc(S(=O)(=O)N2CCC(C(=O)OC(C)C(=O)NC3CCCCC3C)CC2)cc1 (centres undefined),4,2,-1,-1,-9,/
O=C(CN1C(=O)c2ccccc2S1(=O)=O)c1ccc(OC(F)F)cc1,40*,-7,-6,-9,17,36*
Cc1oc(-c2ccccc2Cl)nc1CSc1nc2c(c(=O)[nH]1)CCC2,41*,2,2,0,10,24
Cc1c(/N=C(\[O-])Nc2ccc(Br)cc2)sn[n+]1C,-274,0,-1,-3,-86,-264
O=C1c2ccccc2C2(c3cc(C(F)(F)F)cc(C(F)(F)F)c3)NCCN12 (centres undefined),/,/,-16,/,/,/
Nc1ccc(Cc2nc3cc4ccccc4cc3[nH]2)cc1,i,2,-7,7,-83,-344
COC(=O)c1cc(C(=O)c2ccc(Cl)cc2)n2c(=O)/c(=C\N(C)C)sc12,41*,2,27,0,8,11
Cc1nn(C(C)(C)C)c(OC(=O)c2ccc(Br)o2)c1Sc1ccccc1,36*,8,-12,2,9,31*
Cc1nc(SCC(=O)NNC(=O)c2ccc(F)cc2)c2ccccc2n1,16,0,-20,-3,-3,/
CCCCCC/C=C/c1ccc(OC)c([C@H]2[C@H]3C=CC[C@@H](C)[C@@H]3C(=O)N2Cc2ccccc2)c1,68*,-1,-13,-1,9,28*
CCn1cc(C(=O)O)c(=O)c2cnc(N3CCN(C(=S)NC(=O)c4ccc(Cl)cc4)CC3)nc21,38*,0,5,-2,18,-1
Oc1ccc(C[C@H]2CNC(=S)N2CC2CCCN2C[C@H](Cc2ccccc2)N2C[C@H](Cc3ccc(O)cc3)N(CCc3ccccc3)C2=S)cc1 (some centres undefined),/,/,-5,/,/,/
CNC(=O)C(=O)NCCN1CCN(C(=O)c2ccc([N+](=O)[O-])cc2)CC1,35*,0,12,3,10,15
CCCCCc1c(C)nc(Nc2nc(C)c3cc(OC)ccc3n2)[nH]c1=O,39*,1,24,18,31,4
CCN(CC(=O)Nc1c(F)cccc1F)C(=O)c1cc([N+](=O)[O-])ccc1N1CCCCC1,35*,1,-13,-6,5,44*
CC(C)Oc1ccc(C(=O)NC2CCCCC2)cc1,-81,-4,41,3,-80,/
CC(C)OCCCNc1ccc(N2C(=O)CCCC2=O)cc1[N+](=O)[O-],-2,1,1,7,12,/
CCOc1cc(/C=C2\N=C(SC(C)C(N)=O)N(c3ccc(OC(F)F)cc3)C2=O)ccc1O (centres undefined),41*,4,-15,0,0,18
COc1ccc(C2C3=C(CCCC3=O)Nc3nc(-c4cc(OC)c(OC)c(OC)c4)nn32)cc1OC (centres undefined),38*,3,-8,3,-2,9
COc1ccc(S(=O)(=O)Nc2ccc(N(C)C(C)=O)cc2)cc1,37*,-2,1,0,2,19
COc1ccc(OC)c(NC(=O)COc2ccc(S(=O)(=O)N3CCCC3)cc2)c1,11,0,-3,-3,15,/
Cc1ccc2nc(NC(=O)c3ccco3)sc2c1,-250,-7,5,-10,-52,-271

# Assay outcomes deposited in PubChem BioAssay by Sanford-Burnham Center for Chemical Genomics.
